WT yeast gro inh = growth inhibition of WT strain, primary screen, mitochondrial fusion inhibitor project, WT and mutant strains, chemical genetic | inhibition, % at 10 µM | 190,000 compounds, 2.1% hits | mitochondrial fusion phenotypic screen | AID 1362, 2008; in the data active means inhibition above about 58%; tested in S. cerevisiae
Diaph inh CS = diaphorase inhibitors and chemical oxidizers, primary screen, counter-screen for diaphorase-coupled primary assays, biochemical, uHTS, resorufin fluorescence. 190,000 compounds, 0.69% hits. AID 1217, 2008. diaphorase resazurin-to-resorufin fluorescence, NADH, 16 min; bacterial (C. kluyveri) enzyme, not human. inhibition, % at 20 µM;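 active means primary screen inhibition at 20 µM above a set limit, cut at about 50% in these data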;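 further: plate controls were DMSO with full reaction for no effect and wells lacking NADH for full effect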
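Assay system: diaphorase enzyme from Clostridium kluyveri. Quantity: enzyme working solution with 0.14 U/mL diaphorase. Schedule: reaction incubation of 16 min at room temperature. Technique: resorufin fluorescence, excitation 544 nm, emission 590 nm. Controls: No-NADH positive control and DMSO neutral control.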
G6PDH CS = L. mesenteroides G6PDH inhibitors, counter-screen for G6PDH-coupled screening assays, biochemical, Leuconostoc mesenteroides enzyme. Purified L. mesenteroides G6PDH, diaphorase/resazurin coupled fluorescence, 45 min. inhibition, % at 5 µM. 200,000 compounds, 0.12% hits. AID 1020, 2008
Diaphorase act = compounds boosting diaphorase resazurin reduction – biochemical, uHTS, resorufin fluorescence, counter-screen for diaphorase-coupled primary assays, primary screen; activation factor at 20 µM; 190,000 compounds, 0.005% hits; Diaphorase/resazurin coupled assay, 16 min; hits give high values; 1 = vehicle wells, 0 = NADH-free wells;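 active means diaphorase activity raised at least twofold by the compound at 20 µM; inactive means activation factor below 2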
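Material: purified diaphorase enzyme from Clostridium kluyveri / Medium: HEPES pH 7.4 buffer with MgCl2 and Tween 20 / Schedule: enzyme reaction of 16 min at room temperature / Measured by: resorufin fluorescence, excitation 544 nm, emission 590 nm / Evaluation: rise in resorufin formation, marking diaphorase activation or chemical reduction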
Lmaj promast = Leishmania major promastigote growth inhibition, primary screen. inhibition, % at 10 µM. 200,000 compounds, 9% hits. Leishmania major promastigotes, resazurin fluorescence viability;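 further: promastigotes grown with compound for 44 hours at 28 °C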
Starred values were filed as active, the others as inactive; . = not tested or not shown. A selection: hits, their analogues and other compounds. The true share with any hit is near 11%. Unless noted, no stated cut-off is given here; in the data, active means inhibition above about 50%; inactive means the rest.

SMILES	WT yeast gro inh	Diaph inh CS	G6PDH CS	Diaphorase act	Lmaj promast
CCOC(=O)N1CCC(N2Cc3cccc(C(=O)Nc4ccc(CC)cc4)c3C2=O)CC1	69.3*	19.7	6.5	0.8	8.2
CCn1cc(C(C)NC(=O)Nc2ccccc2C(=O)OC)c(C)n1 (stereo not drawn)	8.7	1.1	0.6	1	-5.5
Cn1cc(CNC(=O)C2CCCCC2)cn1	-1.8	11.6	-15.8	0.9	0.7
Cc1ccc(N=c2c([N+](=O)[O-])nn(-c3ccccc3)n2O)c(C)c1	21.6	18.6	7.3	0.8	56.4*
CC(C)C(c1nnnn1C1CCCCC1)N1CCc2ccccc2C1 (stereo not drawn)	13.6	9.5	5.9	0.9	66.5*
COc1ccc(NC(=S)N2CCC(N(C)CC3CCCO3)CC2)cc1Cl (stereo not drawn)	-4.8	0.0	-0.7	1	95.3*
CC(C)(C)c1ccc(Cn2nc(CC(=O)O)c3ccccc3c2=O)cc1	0.1	-19.5	14.0	1.2	2.2
O=C(CS(=O)(=O)c1ccccc1)c1ccc2c(c1)OCCO2	-16.0	9.8	16.5	0.9	-4.5
CCCCCCCCCCCCOC1OC(CO)C(O)C(O)C1NC(C)=O (stereo not drawn)	-2.8	9.9	10.2	0.9	-5.3
O=C(NNC(=O)c1ccccc1O)c1ccc(Cl)cc1	0.2	7.9	15.4	0.9	-5.1
CCNc1nc(NCC)nc(N/N=C/c2ccc(Br)cc2)n1	25.2	2.1	-1.8	1	50.4*
CC(/C=N\NC(=O)Cn1c(C)nc2ccccc21)=C\c1ccccc1	1.2	11.6	11.7	0.9	2.2
C/C=C(/C)C(=O)O[C@@H]1[C@H](OC(C)=O)c2c(ccc3ccc(=O)oc23)OC1(C)C	25.7	13.3	13.8	0.9	8.4
COc1ccc(C(=O)C2CCCN(C(=O)c3noc4c3CCCC4)C2)cc1F (stereo not drawn)	8.4	20.2	16.1	0.8	-0.1
O=C1CCCC2=C1C(c1ccccn1)Nc1ccc(C(=O)c3ccccc3)cc1N2 (stereo not drawn)	-3.9	15.1	19.4	0.8	67.0*
CCCCn1c(-c2csc3c2CCCC3)n[nH]c1=S	20.4	5.4	-2.6	0.9	-3.7
CCCN1C2CCCC1CC(NC(=S)Nc1cc(C)cc(C)c1)C2 (stereo not drawn)	-7.5	20.0	6.0	0.8	53.6*
N#C/C(=N\Nc1cc(Cl)cc(Cl)c1)c1nnc2n1CCCCC2	11.3	22.7	0.5	0.8	2.5
N#Cc1c(-c2ccccc2)nc2n(c1=O)CCS2	18.8	8.6	8.2	0.9	-3.0
CC1C2=C(CCCC2=O)N(c2cccc3ccccc23)C2=C1C(=O)CCC2	.	.	.	.	54.6*
Cc1cc(/C=N/NC(N)=S)c(C)n1-c1ccc(Cl)c(Cl)c1	63.4	20.1	-2.7	0.8	100.4*
O=C(CCl)N1CCN2C(=O)c3ccccc3C12c1ccc(Cl)cc1 (stereo not drawn)	-20.8	4.9	1.5	1	100.4*
COc1ccccc1C(=O)COC(=O)CNS(=O)(=O)c1ccc(C)cc1	-9.1	8.4	2.6	0.9	0.2
NS(=O)(=O)c1ccc(Nc2nc(-c3ccc(F)cc3)cs2)cc1	23.6	18.2	1.6	0.8	23.1
Cc1ccc2[nH]c(=O)cc(C(=O)OC(C)C)c2c1	0.2	17.1	12.3	0.8	4.3
SMILES	WT yeast gro inh	Diaph inh CS	G6PDH CS	Diaphorase act	Lmaj promast
COc1cc(CNn2cn[nH]c2=S)cc(Br)c1OCc1ccccc1F	72.3*	25.3	2.9	0.7	8.7
CC(C)c1nc2sc3c(=O)[nH]c(=S)[nH]c3c2c2c1CCC2	6.5	85.1*	4.1	0.1	-6.8
CC(=O)/C=C1/SC(CC(=O)O)C(=O)N1c1ccccc1 (stereo not drawn)	-17.5	7.1	11.0	0.9	-4.3
Nc1cccc(C(=O)N/N=C/c2ccsc2)c1	6.2	10.4	4.7	0.9	-6.9
Cc1ccc(NC(=O)C2CCN(S(=O)(=O)c3c(C)n[nH]c3C)CC2)nc1	4.2	13.2	16.8	0.9	-6.4
CCCNc1nc(N)nc(-c2cc(Cl)ccc2OC)n1	2.1	6.5	-6.9	0.9	-5.7
CCOC(=O)c1cc(=O)cc(C(=O)OCC)o1	-15.7	12.9	6.7	0.9	94.8*
CCOc1ccc(NC(=O)CC2C(=O)N(c3ccc(OC)cc3)C(=S)N2Cc2ccccn2)cc1 (stereo not drawn)	-12.4	16.0	6.8	0.8	79.9*
CC(C)(C)c1ccc(-c2nnc(SCCC#N)n2C2CCCC2)cc1	65.9*	22.3	18.1	0.8	4.9
CCn1c(C)c(C(C)=O)c(NCc2ccccc2)nc1=S	4.3	52.0*	7.6	0.5	-2.5
O=C(O)c1ccc(CNCc2ccc(F)cc2)cc1	.	15.0	-2.0	0.8	-4.8
O=C(CNC(=O)c1ccccc1Cl)N/N=C/C=C/c1ccccc1	-1.6	10.5	-17.4	0.9	-4.9
CN1CCN(C(=S)Nc2ccc(Cl)c(Cl)c2)CC1	22.9	2.3	5.7	1	67.4*
COc1ccccc1NC(=S)NC(=O)c1ccc(Cn2cc(Br)cn2)cc1	10.0	20.4	-2.1	0.8	-8.3
Cc1cc(-c2ccccc2)n[nH]1	4.5	10.5	10.1	0.9	-3.7
COc1ccc(NC(=O)CC2C(=O)N(C)C(=S)N2Cc2cccs2)cc1 (stereo not drawn)	7.8	11.0	-0.3	0.9	53.5*
CCN(C(=O)COC(=O)c1c2c(nc3ccccc13)/C(=C/c1ccccc1)CC(C)C2)C1CCS(=O)(=O)C1 (stereo not drawn)	32.2	34.9	17.8	0.7	19.6
Cc1ccc(C(=O)NC(=S)/C=C2\N(C)c3ccccc3C2(C)C)cc1	66.6*	67.1*	0.8	0.3	21.9
Oc1ccc(/C=N/NC(=S)Nc2cccnc2)cc1O	-8.5	48.5	30.6	0.5	-0.1
CCC(C)[C@H](N)c1cn([C@@H](Cc2cc3ccccc3[nH]2)C(=O)N2CCNCC2)nn1 (stereo partly drawn)	-5.3	-12.4	7.2	1.1	-6.2
O=C(NC1CCCCC1)C(c1cccnc1)N(CCc1ccccc1)C(=O)Cc1cccs1 (stereo not drawn)	-12.6	16.5	12.2	0.8	94.5*
CCOC(=O)C1=C(C)Nc2ccccc2N=C1NC(=O)Cc1ccc(OC)cc1	-12.8	1.7	-2.8	1	0.9
O=C(CSC1=NC2(CCCCCC2)N=C1c1ccccc1)Nc1ccc2c(c1)OCCO2	58.5*	20.9	22.6	0.8	16.9
Cc1ccc(C)c(OCC(=O)NCCN(C)C)c1	-7.4	12.7	5.4	0.9	-3.1

High-throughput results from PubChem BioAssay.
